The nature of data set [1]: Inhibitory activity against human foreskin fibroblast cell proliferation. Format: functional, cell-based. The gist of the method: (§1)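 Proliferating HFF cells; growth inhibition expressed as IC50. Compounds tested up to top concentrations of 130–310 μM.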
A further data set concerns Human alphaherpesvirus 3. Put plainly: In vitro antiviral activity against Varicella zoster virus. It is filed as functional, organism-based. A digest of the protocol:
(§2)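 CPE inhibition and plaque reduction assays in human foreskin fibroblast (HFF) or Vero cells, run under the NIH Antiviral Research Branch program. Virus strains: HCMV AD-169, HSV-2 MS, VZV Ellen. Acyclovir or ganciclovir served as reference drug.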

Data set [2] can be described thus: In vitro cytotoxicity against stationary phase human foreskin fibroblast cells. Format: cell-based. A digest of the protocol:
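Stationary-phase HFF cells; cytotoxicity read by neutral red uptake and expressed as CC50. Compounds tested up to top concentrations of 240–340 μM.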

Data set [3] is described as follows: In vitro cytotoxicity against stationary phase vero cells. Format: cell-based. Conditions: chlorocebus sabaeus. The gist of the method:
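Stationary-phase Vero cells; cytotoxicity read by MTT assay and expressed as CC50. Compounds tested up to top concentrations of 260–620 μM.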

For a further data set, the system named is Anas sp. Put plainly: (§3) In vitro antiviral activity against duck hepatitis B virus (DHBV). It is filed as functional, organism-based. The gist of the method: (§4)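 Virus replication inhibition measured in primary hepatocyte cultures prepared from congenitally DHBV-infected ducks.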
A further data set concerns Human betaherpesvirus 5. Put plainly: Antiviral activity against human cytomegalovirus. Format: functional, organism-based. The gist of the method:
as §2

Data set [4] is described as follows: Cytotoxicity against human foreskin fibroblast cell proliferation. Conditions: human foreskin fibroblast cells (proliferating). It is filed as cell-based. A digest of the protocol: as §1
Another data set concerns Human alphaherpesvirus 1. Put plainly: In vitro antiviral activity against Herpes simplex virus type 1. It is filed as functional, organism-based. A digest of the protocol:
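HSV-1 strains tested: KOS and E-377 (both TK+), and the TK-deficient mutant KOSSB in Vero cells. E-377 was assayed by CPE inhibition and plaque reduction under the NIH program. Acyclovir or ganciclovir served as reference.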

The next data set has as its system Human alphaherpesvirus 2. Put plainly: In vitro antiviral activity against Herpes simplex virus type 2. It is filed as functional, organism-based. The gist of the method: as §2
Another data set has as its system Hepatitis B virus. The data set is described as §3. It is filed as functional, organism-based. A digest of the protocol:
as §4

One may read the IC50 as the concentration that inhibits the measured activity by half. Low readings indicate greater potency, high ones weaker potency. By EC50 is commonly meant the midpoint of the concentration-response curve. High values mean a less potent agent, low ones a more potent agent. As usually defined, the CC50 is the concentration at which the toxic effect on the cells reaches its halfway point. A higher CC50 goes with better tolerance by the cells.

With `[N-]=[N+]=NC(CI)c1cn(COC(CO)CO)c(=O)[nH]c1=O` (configuration not stated), the IC50 in data set [1] is greater than 130 µM. Further, in the data set with Human alphaherpesvirus 3, the EC50 came to 2.4 µM. The CC50 is greater than 240 µM in [2] and greater than 260 µM in [3].

Take `[N-]=[N+]=NC(CBr)c1cn(COCCO)c(=O)[nH]c1=O` (configuration not stated): in [1], the 50% inhibitory concentration (IC50) was greater than 130 µM. Moreover, the results for the CC50 in data set [2] and in data set [3] were greater than 240 µM and greater than 260 µM, respectively.

In turn, `[N-]=[N+]=NC(CBr)c1cn([C@H]2C[C@H](O)[C@@H](CO)O2)c(=O)[nH]c1=O` (some centres not stated) yielded an EC50 with Anas sp. of 2.6 µM.

`[N-]=[N+]=NC(CBr)c1cn(COC(CO)CO)c(=O)[nH]c1=O` (configuration not stated) returned an IC50 in [1] greater than 130 µM. In addition, the figures for the half-maximal cytotoxic concentration (CC50) in data set [2] and in data set [3] were greater than 240 µM and greater than 260 µM, respectively.

Turning to `[N-]=[N+]=NC(CI)c1cn(CCC(CO)CO)c(=O)[nH]c1=O` (configuration not stated), the IC50 in [1] was greater than 310 µM; in data set [4], greater than 260 µM. The molecule also came in with an EC50 in the data set on Human betaherpesvirus 5 of 14.4 µM.

Take `[N-]=[N+]=NC(CI)c1cn(COCCO)c(=O)[nH]c1=O` (configuration not stated): the IC50 in data set [1] was greater than 130 µM. Besides, the half-maximal cytotoxic concentration (CC50) in data set [2] was greater than 240 µM; in data set [3] it was greater than 260 µM.

`[N-]=[N+]=NC(CCl)c1cn([C@@H]2O[C@H](CO)[C@@H](O)[C@@H]2O)c(=O)[nH]c1=O` (some centres not stated): the EC50 in the data set on Human alphaherpesvirus 3 was 0.08 µM; with Human alphaherpesvirus 1, 0.46 µM; in the data set with Human betaherpesvirus 5, 1.45 µM.

As for `[N-]=[N+]=NC(CCl)c1cn([C@H]2C[C@H](O)[C@@H](CO)O2)c(=O)[nH]c1=O` (some centres not stated), the EC50 in the data set with Human alphaherpesvirus 3 was determined as 4.5 µM; in the data set on Human alphaherpesvirus 1, 0.06 µM; with Human alphaherpesvirus 2, 2.9 µM; in the data set on Anas sp., 15 µM.

For `Nc1nc(O)c2ncn(CCC(CO)CO)c2n1` [PENCICLOVIR], the response in the data set on Hepatitis B virus was half-maximal at 0.7 µM (EC50).

Regarding `Nc1nc2c(ncn2COC(CO)CO)c(=O)[nH]1` [GANCICLOVIR], in data set [1], half-maximal inhibition (IC50) required 156 µM. For the same molecule, the EC50 with Human betaherpesvirus 5 worked out at 0.23 µM; in the data set on Hepatitis B virus, 4 µM.

For `[N-]=[N+]=NC(CBr)c1cn(CCC(CO)CO)c(=O)[nH]c1=O` (configuration not stated), in data set [1], the IC50 was greater than 270 µM. The molecule further gave an EC50 in the data set with Human betaherpesvirus 5 of 2.7 µM. Moreover, the values for the 50% cytotoxic concentration (CC50) in data set [2] and in data set [3] were greater than 240 µM and greater than 260 µM, respectively.

In data set [1], `[N-]=[N+]=NC(CCl)c1cn(CCC(CO)CO)c(=O)[nH]c1=O` (configuration not stated) registered a half-maximal inhibitory concentration (IC50) greater than 310 µM. Moreover, the cytotoxic concentration (CC50) is greater than 240 µM in [2] and greater than 260 µM in data set [3].

In the case of `[N-]=[N+]=NC(CCl)c1cn(COC(CO)CO)c(=O)[nH]c1=O` (configuration not stated), in [1], the IC50 is greater than 130 µM. Moreover, the results for the CC50 in [2] and in [3] were greater than 240 µM and greater than 260 µM, respectively.

As to `[N-]=[N+]=NC(CCl)c1cn(COCCO)c(=O)[nH]c1=O` (configuration not stated), the IC50 in data set [1] is greater than 130 µM. Moreover, the CC50 is greater than 240 µM in [2] and greater than 260 µM in data set [3].

As to `Nc1nc2c(ncn2COCCO)c(=O)[nH]1` [ACYCLOVIR], the EC50 in the data set on Human alphaherpesvirus 3 turned out to be 2.6 µM.

These data come from ChEMBL document CHEMBL1134840, “Synthesis and antiviral activity of novel acyclic nucleoside analogues of 5-(1-azido-2-haloethyl)uracils” (J Med Chem, 2001).
